Structures are written as SMILES.

We go through 1 compound from ChEMBL document CHEMBL1124093, “Peptide derivatives of primaquine as potential antimalarial agents” (J Med Chem, 1988).

The subject of series [1] is Mus musculus. Description: Antimalarial activity against Plasmodium berghei in mice (Mus musculus) at 320 mg/kg measured as number of toxic deaths occurring on days 2-5 after infection. Format: ADME, organism-based. Set-up: dose 320 mg/kg. The following applies: in vivo. The method in brief: (§1)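 Mice infected with blood-induced P. berghei, five animals per group, run by the Osdene et al. method. Doses are expressed as mg primaquine diphosphate/kg. The read-out is the number of deaths attributed to toxicity occurring on days 2-5 after infection.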

The subject of series [2] is Mus musculus. Description: Antimalarial activity against Plasmodium berghei in mice (Mus musculus) at 160 mg/kg measured as number of toxic deaths occurring on days 2-5 after infection. The class given is ADME, organism-based. Set-up: dose 160 mg/kg. The conditions noted are these: in vivo. In short, it runs like this:
as §1

The test system of series [3] is Mus musculus. In words: Antimalarial activity against Plasmodium berghei in mice (Mus musculus) at 640 mg/kg measured as number of toxic deaths occurring on days 2-5 after infection. Format: ADME, organism-based. Set-up: dose 640 mg/kg. The following applies: in vivo. The method in brief:
as §1

The subject of series [4] is Plasmodium cynomolgi. Description: Antimalarial activity against Plasmodium cynomolgi in Rhesus monkeys (Macaca mulatta) at 0.316 mg/kg; cured 0 of 2. Format: functional.
Series [5] deals with Plasmodium cynomolgi. Description: Antimalarial activity against Plasmodium cynomolgi in Rhesus monkeys (Macaca mulatta) at 1 mg/kg; cured 1 of 2.
For series [6], the system named is Mus musculus. In words: Antimalarial activity against Plasmodium berghei in rodent at 80 mg/Kg measured as mean survival time over control (Delta MST). The class given is functional.

With `COc1cc(NC(C)CCCN)c2ncccc2c1` (stereo unspecified) [PRIMAQUINE], the Toxic deaths in series [1] was 5; in series [2], 2; in series [3] it was 5. Further, the Cures in series [4] came to 0; in series [5] it was 1. Further, the “Delta MST” value in series [6] came to 9.
